The source of these data is ChEMBL document CHEMBL1154986, “New anti-malarial phenylpropanoid conjugated iridoids from Morinda morindoides” (Bioorg Med Chem Lett, 2010).

One data set relates to Plasmodium falciparum. Nature of the data set: Antimalarial activity against cycloguanil-resistant Plasmodium falciparum CDC1 assessed as inhibition of ring stage parasitaemia after 48 hrs by Giemsa staining. The note with it: CDC1, 48 h. The class given is functional, organism-based. A digest of the protocol:
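Sorbitol-synchronized ring-stage culture (0.5% parasitemia, 4% hematocrit type O human RBC) in RPMI 1640 with 10% heat-inactivated type O human serum, HEPES, glutamine, NaHCO3, hypoxanthine, gentamycin; 5% CO2/5% O2/90% N2, 37 °C. Samples from DMSO stock diluted in medium, 1% DMSO final; 48 h. Proliferation counted on Giemsa thin films, 10,000 erythrocytes per film, triplicate. Quinine as control.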

Data set [1] in a line: Cytotoxicity against human KB-3-1 cells at 150 uM after 72 hrs by MTT assay. It counts as cell-based. The note with it: read-out: GI.
Data set [2] in a line: Cytotoxicity against human KB-3-1 cells after 72 hrs by MTT assay. It counts as cell-based. The note with it: KB 3-1, 72 h. In outline: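 KB-3-1 cells grown in RPMI 1640 with 10% newborn calf serum, glutamine, kanamycin, 5% CO2, 37 °C. 1.0 × 10^4 cells per well, then sample added in medium containing 2% DMSO; 72 h at 37 °C. MTT (2 mg/mL in PBS) added afterwards; growth inhibition from absorbance at 540 nm. Mitomycin C as positive control.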

Usually IC50 stands for the point on the concentration scale where inhibition reaches its midpoint. What is called IC90 is the point of the concentration-response curve where the effect stands at 90%.

SMILES strings stand for the structures. In brackets after ≈: the same amount, converted by molar mass.

Turning to `C=C[C@H]1CN2CC[C@H]1C[C@H]2[C@H](O)c1ccnc2ccc(OC)cc12` [QUININE], in the data set on Plasmodium falciparum, the IC50 worked out at 0.04 µg/mL and the IC90 was found to be 0.09 µg/mL (≈ 0.277 µM).
On to `COC(=O)C1=CO[C@@H](O[C@@H]2O[C@H](COC(C)=O)[C@@H](O)[C@H](O)[C@H]2O)[C@H]2[C@@H]1C=C[C@@]21C=C([C@H](O)c2ccc(O)c(OC)c2)C(=O)O1`, for which the IC50 in the data set on Plasmodium falciparum was found to be 100 nM. In addition, the inhibition at 72 h, 150 µM in data set [1] was found to be 9.3%.
In turn, `CO[C@@]12[C@H](COC(N)=O)C3=C(C(=O)C(C)=C(N)C3=O)N1C[C@@H]1N[C@@H]12` [MITOMYCIN] showed an IC50 in data set [2] of 0.1 µg/mL (≈ 0.299 µM).
In the case of `COC(=O)C1=CO[C@@H](O[C@@H]2O[C@H](CO)[C@@H](O)[C@H](O)[C@H]2O)[C@H]2[C@@H]1C=C[C@@]21C=C([C@H](O)c2ccc(O)c(OC)c2)C(=O)O1`, the IC50 in the data set with Plasmodium falciparum stood at 21900 nM. For the same molecule, the inhibition at 72 h, 150 µM in data set [1] came out at 13.1%.
For `COC(=O)C1=CO[C@@H](O[C@@H]2O[C@H](COC(C)=O)[C@@H](O)[C@H](O)[C@H]2O)[C@H]2[C@@H]1C=C[C@@]21C=C([C@H](O)c2ccc(O)cc2)C(=O)O1` the same measures were 4100 nM and 4.3%.
On to `COC(=O)C1=CO[C@@H](O[C@@H]2O[C@H](CO)[C@@H](O)[C@H](O)[C@H]2O)[C@H]2[C@@H]1C=C[C@@]21C=C([C@H](O)c2ccc(O)cc2)C(=O)O1`, for which the IC50 in the data set with Plasmodium falciparum was found to be 800 nM. The inhibition at 72 h, 150 µM in data set [1] is 13.4%.
As for `COC(=O)C1=CO[C@@H](O[C@@H]2O[C@H](CO)[C@@H](O)[C@H](O)[C@H]2O)[C@H]2[C@@H]1C=C[C@@]21C=C(C(=O)c2ccc(O)c(OC)c2)C(=O)O1` [DEHYDROMETHOXYGAERTNEROSIDE], the IC50 in the data set with Plasmodium falciparum was 40 nM. For the same molecule, the inhibition at 72 h, 150 µM in data set [1] was 6.1%.
